Results reported in ChEMBL document CHEMBL4411272, “Design, synthesis and biological evaluation of AZD9291 derivatives as selective and potent EGFRL858R/T790M inhibitors” (Eur J Med Chem, 2019).
The source made the active and inactive calls. No cut-off for these calls is given here.

How the values were obtained:
[1] = test system: A549; assay: Cell cycle arrest in human A549 cells assessed as accumulation of cells at G2/M phase at 0.72 uM after 24 hrs by propidium iodide staining-based flow cytometric analysis (reference value: 2.65%); format: functional
In short: (§1)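 A549 cells seeded at 1×10^5 per well, grown 24 h, then treated 24 h with vehicle (0.1% DMSO) or compound at several concentrations. Cells fixed in ice-cold 70% ethanol at 4 °C for 12 h, washed in PBS, treated with 1 mg/mL RNase for 30 min at 37 °C, stained with propidium iodide 30 min in the dark. DNA content measured by flow cytometry.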

[2] = test system: A549; assay: Antiproliferative activity against human A549 cells after 72 hrs by MTT assay; format: functional, cell-based; conditions: A549, 72 h
In short: (§2)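 MTT assay; cells grown as monolayers in DMEM or RPMI1640 with 10% FBS at 37 °C, 5% CO2 for 24 h, then compound added for 72 h. MTT at 5 μg/mL for 4 h at 37 °C, formazan dissolved in DMSO, absorbance read at 492 nm with 630 nm reference. Each compound tested three times per line; IC50 from averaged determinations.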

[3] = test system: NCI-H1975; assay: Induction of apoptosis in human NCI-H1975 assessed as formation of cells with sharp edge at 0.25 uM by acridine orange staining-based fluorescence assay; format: functional, cell-based
In short: (§3)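 H1975 cells stained with acridine orange after treatment, alongside an untreated control group. Cell and chromatin morphology assessed by fluorescence imaging.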

[4] = test system: A549; assay: Cell cycle arrest in human A549 cells assessed as accumulation of cells at G2/M phase at 0.36 uM after 24 hrs by propidium iodide staining-based flow cytometric analysis (reference value: 2.65%); format: functional; in short: as §1
[5] = test system: HepG2; assay: Antiproliferative activity against human HepG2 cells after 72 hrs by MTT assay; format: functional, cell-based; conditions: HepG2, 72 h
In short: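 MTT assay; cells grown as monolayers in DMEM or RPMI1640 with 10% FBS at 37 °C, 5% CO2 for 24 h, then compound added for 72 h. Each compound tested three times per line; IC50 from averaged determinations.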

[6] = target: Epidermal growth factor receptor (Homo sapiens, UniProt P00533); assay: Inhibition of wild-type EGFR (unknown origin) using substrate-biotin by ELISA-based mobility shift assay
[7] = target: Epidermal growth factor receptor (Homo sapiens, UniProt P00533, L858R/T790M); assay: Inhibition of EGFR T790M/L858R double mutant (unknown origin) using substrate-biotin by ELISA-based mobility shift assay
[8] = test system: A549; assay: Cell cycle arrest in human A549 cells assessed as accumulation of cells at S phase at 0.72 uM after 24 hrs by propidium iodide staining-based flow cytometric analysis (reference value: 32.13%); format: functional; in short: as §1
[9] = test system: NCI-H1975; assay: Antiproliferative activity against human NCI-H1975 cells after 72 hrs by MTT assay; format: functional, cell-based; conditions: NCI-H1975, 72 h; in short: as §2
[10] = organism: Homo sapiens; assay: Selectivity ratio of IC50 for wild-type EGFR (unknown origin) to IC50 for EGFR T790M/L858R double mutant (unknown origin)
[11] = test system: NCI-H1975; assay: Induction of apoptosis in human NCI-H1975 assessed as induction of membrane damage at 0.25 uM by H33342 staining-based inverted fluorescence microscopic analysis; format: functional, cell-based
In short: (§4)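 H1975 cells stained with Hoechst 33342 after treatment, alongside an untreated control. Nuclear blue fluorescence, dye uptake, chromatin condensation and cell structure viewed under an inverted fluorescence microscope.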

[12] = test system: A549; assay: Cell cycle arrest in human A549 cells assessed as accumulation of cells at G2/M phase at 1.80 uM after 24 hrs by propidium iodide staining-based flow cytometric analysis (reference value: 2.65%); format: functional; in short: as §1
[13] = test system: A549; assay: Cell cycle arrest in human A549 cells assessed as accumulation at G2/M phase after 24 hrs by propidium iodide staining-based flow cytometric analysis; format: functional; in short: as §1
[14] = test system: A549; assay: Cell cycle arrest in human A549 cells assessed as accumulation of cells at S phase at 0.36 uM after 24 hrs by propidium iodide staining-based flow cytometric analysis (reference value: 32.13%); format: functional; in short: as §1
[15] = test system: A549; assay: Cell cycle arrest in human A549 cells assessed as accumulation of cells at S phase at 1.80 uM after 24 hrs by propidium iodide staining-based flow cytometric analysis (reference value: 32.13%); format: functional; in short: as §1
[16] = test system: NCI-H1975; assay: Induction of apoptosis in human NCI-H1975 assessed as induction of chromatin shrinkage at 0.25 uM by acridine orange staining-based fluorescence assay; format: functional, cell-based; in short: as §3
[17] = test system: NCI-H1975; assay: Induction of apoptosis in human NCI-H1975 assessed as induction of cell structure destruction at 0.25 uM by H33342 staining-based inverted fluorescence microscopic analysis; format: functional; in short: as §4
[18] = test system: A549; assay: Cell cycle arrest in human A549 cells assessed as accumulation of cells at G0/G1 phase at 0.72 uM after 24 hrs by propidium iodide staining-based flow cytometric analysis (reference value: 65.22%); format: functional; in short: as §1
[19] = test system: NCI-H1975; assay: Induction of apoptosis in human NCI-H1975 assessed as induction of chromatin shrinkage at 0.25 uM by H33342 staining-based inverted fluorescence microscopic analysis; format: functional, cell-based; in short: as §4
[20] = test system: A549; assay: Cell cycle arrest in human A549 cells assessed as accumulation of cells at G0/G1 phase at 1.80 uM after 24 hrs by propidium iodide staining-based flow cytometric analysis (reference value: 65.22%); format: functional; in short: as §1
[21] = test system: A549; assay: Cell cycle arrest in human A549 cells assessed as accumulation of cells at G0/G1 phase at 0.36 uM after 24 hrs by propidium iodide staining-based flow cytometric analysis (reference value: 65.22%); format: functional; in short: as §1
[22] = test system: NCI-H1975; assay: Induction of apoptosis in human NCI-H1975 at 0.25 uM by acridine orange staining-based fluorescence assay; format: functional, cell-based; in short: as §3

Epidermal growth factor receptor (Homo sapiens, UniProt P00533), sequence (P00533 whole entry): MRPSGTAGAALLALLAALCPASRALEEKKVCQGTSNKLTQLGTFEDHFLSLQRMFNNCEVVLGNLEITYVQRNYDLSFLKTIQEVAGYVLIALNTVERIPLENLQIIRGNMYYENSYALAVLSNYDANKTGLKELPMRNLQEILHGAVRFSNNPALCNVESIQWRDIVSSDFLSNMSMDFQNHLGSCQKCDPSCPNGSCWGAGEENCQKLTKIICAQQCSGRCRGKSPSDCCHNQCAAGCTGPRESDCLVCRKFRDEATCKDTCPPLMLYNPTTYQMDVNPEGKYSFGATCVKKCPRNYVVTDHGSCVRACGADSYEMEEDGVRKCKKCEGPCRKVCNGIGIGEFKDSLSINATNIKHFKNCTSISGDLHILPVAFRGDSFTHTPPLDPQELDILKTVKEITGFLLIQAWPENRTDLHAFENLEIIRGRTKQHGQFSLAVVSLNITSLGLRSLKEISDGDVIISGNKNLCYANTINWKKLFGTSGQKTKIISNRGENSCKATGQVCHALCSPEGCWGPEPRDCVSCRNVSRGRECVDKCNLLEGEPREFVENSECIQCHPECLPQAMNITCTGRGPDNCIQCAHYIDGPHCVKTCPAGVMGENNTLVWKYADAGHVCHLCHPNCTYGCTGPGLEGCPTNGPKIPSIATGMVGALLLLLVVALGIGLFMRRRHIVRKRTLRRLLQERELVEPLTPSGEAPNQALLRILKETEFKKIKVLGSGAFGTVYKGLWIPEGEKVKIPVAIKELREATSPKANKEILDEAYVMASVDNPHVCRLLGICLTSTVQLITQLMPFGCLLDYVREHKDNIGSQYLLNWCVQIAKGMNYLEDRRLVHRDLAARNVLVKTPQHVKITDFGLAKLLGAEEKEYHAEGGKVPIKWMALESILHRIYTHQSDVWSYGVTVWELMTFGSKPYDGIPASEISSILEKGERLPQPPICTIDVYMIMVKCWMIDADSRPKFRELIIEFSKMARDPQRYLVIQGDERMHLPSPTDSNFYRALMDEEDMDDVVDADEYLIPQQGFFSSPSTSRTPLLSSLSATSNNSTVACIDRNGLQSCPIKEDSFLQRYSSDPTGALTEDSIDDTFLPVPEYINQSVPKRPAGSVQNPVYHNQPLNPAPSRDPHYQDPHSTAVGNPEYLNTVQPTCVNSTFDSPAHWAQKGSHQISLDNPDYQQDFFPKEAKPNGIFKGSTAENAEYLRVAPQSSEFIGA
Epidermal growth factor receptor (Homo sapiens, UniProt P00533, L858R/T790M), sequence (P00533 25-1210 T790M/L858R limits assumed): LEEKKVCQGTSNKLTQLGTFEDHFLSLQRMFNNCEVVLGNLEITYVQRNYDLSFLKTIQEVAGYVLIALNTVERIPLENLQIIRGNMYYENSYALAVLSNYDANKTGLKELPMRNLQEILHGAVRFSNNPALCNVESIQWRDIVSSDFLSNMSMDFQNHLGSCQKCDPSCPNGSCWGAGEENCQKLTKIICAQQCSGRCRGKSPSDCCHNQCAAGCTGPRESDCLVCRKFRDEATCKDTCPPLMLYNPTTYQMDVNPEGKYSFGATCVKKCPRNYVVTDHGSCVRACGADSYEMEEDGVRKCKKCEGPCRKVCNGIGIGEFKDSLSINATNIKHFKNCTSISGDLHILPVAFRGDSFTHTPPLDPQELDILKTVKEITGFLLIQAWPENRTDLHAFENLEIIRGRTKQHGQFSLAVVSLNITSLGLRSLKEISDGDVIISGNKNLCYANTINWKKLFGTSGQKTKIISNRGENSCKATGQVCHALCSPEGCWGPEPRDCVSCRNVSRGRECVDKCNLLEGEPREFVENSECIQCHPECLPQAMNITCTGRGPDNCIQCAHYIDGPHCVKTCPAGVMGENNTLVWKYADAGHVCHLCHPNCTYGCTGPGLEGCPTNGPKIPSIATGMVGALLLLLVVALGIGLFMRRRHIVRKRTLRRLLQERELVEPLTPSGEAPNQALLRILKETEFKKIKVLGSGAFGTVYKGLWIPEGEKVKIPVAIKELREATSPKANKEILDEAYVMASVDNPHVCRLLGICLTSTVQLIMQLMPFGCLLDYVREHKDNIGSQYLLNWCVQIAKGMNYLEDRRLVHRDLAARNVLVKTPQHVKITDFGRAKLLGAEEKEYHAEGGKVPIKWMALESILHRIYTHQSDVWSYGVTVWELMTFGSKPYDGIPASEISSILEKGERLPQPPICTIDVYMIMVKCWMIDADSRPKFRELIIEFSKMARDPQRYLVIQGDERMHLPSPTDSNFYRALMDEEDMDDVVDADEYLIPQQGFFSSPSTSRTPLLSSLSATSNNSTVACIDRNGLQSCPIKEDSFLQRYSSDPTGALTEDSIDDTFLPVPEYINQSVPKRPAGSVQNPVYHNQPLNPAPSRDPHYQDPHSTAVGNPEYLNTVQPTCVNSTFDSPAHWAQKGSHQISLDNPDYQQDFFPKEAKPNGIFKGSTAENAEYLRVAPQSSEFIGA

- IC50 [2]: 329 nM
- IC50 [5]: 365 nM
- IC50 [6]: 1530 nM
- IC50 [7]: 8 nM
- IC50 [9]: 254 nM
- Ratio IC50 [10]: 191
Compound: CCC/C=C\C(=O)Nc1cc(Nc2nc(C)cc(-c3cn(C)c4ccccc34)n2)c(OC)cc1N(C)CCN(C)C
- Activity [1]: 15.28%
- Activity [3]: Active
- Activity [4]: 6.07%
- Activity [8]: 39.81%
- Activity [11]: Active
- Activity [12]: 22.24%
- Activity [13]: Dose-dependent effect
- Activity [14]: 37.15%
- Activity [15]: 38.24%
- Activity [16]: Active
- Activity [17]: Active
- Activity [18]: 44.91%
- Activity [19]: Active
- Activity [20]: 39.55%
- Activity [21]: 56.78%
- Activity [22]: Active
